Reference: ChEMBL document CHEMBL1649139, “A novel gene, erm(41), confers inducible macrolide resistance to clinical isolates of Mycobacterium abscessus but is absent from Mycobacterium chelonae” (2009)

Assays:
Type in all cases: functional
[1] = system: Mycobacteroides abscessus; experiment: Antimicrobial activity against Mycobacterium abscessus isolate MC879-2 at day 9 preincubated with 0.1 ug/ml erythromycin for 3 days by broth microdilution method
[2] = system: Mycobacteroides abscessus; experiment: Antimicrobial activity against Mycobacterium abscessus isolate MC879-2 at day 9 preincubated with 0.1 ug/ml for 3 days by broth microdilution method
[3] = system: Mycolicibacterium smegmatis; experiment: Antimicrobial activity against Mycobacterium smegmatis transformed with erm allele Mycobacterium abscessus isolate MC958 by broth microdilution method
[4] = system: Mycolicibacterium smegmatis; experiment: Antimicrobial activity against Mycobacterium smegmatis transformed with erm allele Mycobacterium abscessus isolate MC720 by broth microdilution method
[5] = system: Mycolicibacterium smegmatis; experiment: Antimicrobial activity against Mycobacterium smegmatis transformed with erm allele Mycobacterium abscessus isolate MC720 preincubated with 2 ug/ml erythromycin for 20 to 24 hrs by broth microdilution method
[6] = system: Mycolicibacterium smegmatis; experiment: Antimicrobial activity against Mycobacterium smegmatis transformed with erm allele Mycobacterium abscessus isolate MC879-2 by broth microdilution method
[7] = system: Mycolicibacterium smegmatis; experiment: Antimicrobial activity against Mycobacterium smegmatis transformed with erm allele Mycobacterium abscessus isolate MC879-2 preincubated with 2 ug/ml erythromycin for 20 to 24 hrs by broth microdilution method
[8] = system: Mycobacteroides abscessus; experiment: Antimicrobial activity against Mycobacterium abscessus isolate MC720 at day 5 by broth microdilution method; details: isolate MC720, 120 h
How it was run: (§1)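 Clarithromycin MIC by broth microdilution following CLSI guidelines. Before testing, organisms were preincubated for 3 days in medium alone or in clarithromycin or erythromycin (0.01–1 μg/ml), long enough for at least two generations judged by turbidity increase. MICs were read on day 3 and again on extended incubation out to day 14.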

[9] = system: Mycobacteroides abscessus; experiment: Antimicrobial activity against Mycobacterium abscessus isolate MC723 at day 5 by broth microdilution method; details: isolate MC723, 120 h; how it was run: as §1
[10] = system: Mycobacteroides abscessus; experiment: Antimicrobial activity against Mycobacterium abscessus isolate MC724 at day 7 by broth microdilution method; details: isolate MC724, 168 h
How it was run: (§2)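 Clinical M. abscessus isolates were preincubated for 3 days, either in medium alone or in clarithromycin or erythromycin at 0.01 to 1 μg/ml, allowing at least two generations of growth judged by turbidity. The clarithromycin MIC was then determined by CLSI-conforming broth microdilution, with plates read on day 3 and on extended incubation (days 5 to 14).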

[11] = system: Mycobacteroides abscessus; experiment: Antimicrobial activity against Mycobacterium abscessus isolate MC720 at day 9 by broth microdilution method; details: isolate MC720, 216 h; how it was run: as §1
[12] = system: Mycobacteroides abscessus; experiment: Antimicrobial activity against Mycobacterium abscessus isolate MC879 at day 14 by broth microdilution method; details: isolate MC879, 336 h
How it was run: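 Clarithromycin MIC by broth microdilution following CLSI guidelines. Organisms were preincubated […], for 3 days before the assay. This allowed at least two generations, judged by the rise in turbidity. The MIC was read at the stated day, with incubation extended from day 3 to as long as 14 days.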

[13] = system: Mycobacteroides abscessus; experiment: Antimicrobial activity against Mycobacterium abscessus isolate MC879 at day 3 preincubated with 0.1 ug/ml erythromycin for 3 days by broth microdilution method
How it was run: (§3)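 To test inducible resistance, cultures were preincubated for 3 days in clarithromycin or erythromycin, within 0.01–1 μg/ml. The period was set so cultures passed at least two generations, judged by turbidity increase. Clarithromycin MIC was then determined by CLSI-conforming broth microdilution and read on the stated day, from day 3 up to 14.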

[14] = system: Mycobacteroides abscessus; experiment: Antimicrobial activity against Mycobacterium abscessus isolate MC720 at day 3 preincubated with 0.1 ug/ml erythromycin for 3 days by broth microdilution method; how it was run: as §1
[15] = system: Mycobacteroides abscessus; experiment: Antimicrobial activity against Mycobacterium abscessus isolate MAB30 at day 5 by broth microdilution method; details: isolate MAB30, 120 h
How it was run: (§4)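 Clarithromycin MIC by CLSI-conforming broth microdilution. Before testing, cultures were preincubated for 3 days, either in medium alone or in clarithromycin or erythromycin (tested range 0.01–1 μg/ml). Preincubation ran for at least two generations, judged by turbidity increase. Plates were read on day 3 and on extended incubation at days 5 to 14.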

[16] = system: Mycobacteroides abscessus; experiment: Antimicrobial activity against Mycobacterium abscessus isolate MC1082 at day 5 by broth microdilution method; details: isolate MC1082, 120 h; how it was run: as §4
[17] = system: Mycobacteroides abscessus; experiment: Antimicrobial activity against Mycobacterium abscessus isolate MAB30 at day 7 by broth microdilution method; details: isolate MAB30, 168 h; how it was run: as §4
[18] = system: Mycobacteroides abscessus; experiment: Antimicrobial activity against Mycobacterium abscessus isolate MC1028 at day 7 by broth microdilution method; details: isolate MC1028, 168 h; how it was run: as §4
[19] = system: Mycobacteroides abscessus; experiment: Antimicrobial activity against Mycobacterium abscessus isolate MC1028 at day 14 by broth microdilution method; details: isolate MC1028, 336 h; how it was run: as §4
[20] = system: Mycobacteroides abscessus; experiment: Antimicrobial activity against Mycobacterium abscessus isolate MC1082 at day 14 by broth microdilution method; details: isolate MC1082, 336 h; how it was run: as §4
[21] = system: Mycobacteroides abscessus; experiment: Antimicrobial activity against Mycobacterium abscessus isolate MC1028 at day 3 preincubated with 0.1 ug/ml erythromycin for 3 days by broth microdilution method; how it was run: as §4
[22] = system: Mycobacteroides abscessus; experiment: Antimicrobial activity against Mycobacterium abscessus isolate MAB30 at day 7 preincubated with 0.1 ug/ml erythromycin for 3 days by broth microdilution method; how it was run: as §4
[23] = system: Mycobacteroides abscessus; experiment: Antimicrobial activity against Mycobacterium abscessus isolate MC1082 at day 9 preincubated with 0.1 ug/ml erythromycin for 3 days by broth microdilution method; how it was run: as §4
[24] = system: Mycobacteroides abscessus; experiment: Antimicrobial activity against Mycobacterium abscessus isolate MC720 at day 5 preincubated with 0.1 ug/ml erythromycin for 3 days by broth microdilution method; how it was run: as §2
[25] = system: Mycobacteroides abscessus; experiment: Antimicrobial activity against Mycobacterium abscessus isolate MC723 at day 5 preincubated with 0.1 ug/ml erythromycin for 3 days by broth microdilution method; how it was run: as §2
[26] = system: Mycobacteroides abscessus; experiment: Antimicrobial activity against Mycobacterium abscessus isolate MC724 at day 5 preincubated with 0.1 ug/ml erythromycin for 3 days by broth microdilution method; how it was run: as §2
[27] = system: Mycobacteroides abscessus; experiment: Antimicrobial activity against Mycobacterium abscessus isolate MC724 at day 7 preincubated with 0.1 ug/ml erythromycin for 3 days by broth microdilution method; how it was run: as §3
[28] = system: Mycobacteroides abscessus; experiment: Antimicrobial activity against Mycobacterium abscessus isolate MC1082 at day 14 preincubated with 0.1 ug/ml erythromycin for 3 days by broth microdilution method; how it was run: as §4
[29] = system: Mycobacteroides abscessus; experiment: Antimicrobial activity against Mycobacterium abscessus isolate MC1448 at day 3 by broth microdilution method; details: isolate MC1448, 72 h; how it was run: as §4
[30] = system: Mycobacteroides abscessus; experiment: Antimicrobial activity against Mycobacterium abscessus isolate MC1448 at day 7 by broth microdilution method; details: isolate MC1448, 168 h; how it was run: as §1
[31] = system: Mycobacteroides abscessus; experiment: Antimicrobial activity against Mycobacterium abscessus isolate MC879-2 at day 9 by broth microdilution method; details: isolate MC879-2, 216 h
[32] = system: Mycobacteroides abscessus; experiment: Antimicrobial activity against Mycobacterium abscessus isolate MC958 at day 14 preincubated with 0.1 ug/ml erythromycin for 3 days by broth microdilution method; how it was run: as §3
[33] = system: Mycobacteroides abscessus; experiment: Antimicrobial activity against Mycobacterium abscessus isolate MC879 at day 3 preincubated with 0.1 ug/ml for 3 days by broth microdilution method; how it was run: as §3
[34] = system: Mycobacteroides abscessus; experiment: Antimicrobial activity against Mycobacterium abscessus isolate MC723 at day 3 preincubated with 0.1 ug/ml for 3 days by broth microdilution method; how it was run: as §1
[35] = system: Mycobacteroides abscessus; experiment: Antimicrobial activity against Mycobacterium abscessus isolate MC719 at day 7 preincubated with 0.1 ug/ml for 3 days by broth microdilution method; how it was run: as §1
[36] = system: Mycobacteroides abscessus; experiment: Antimicrobial activity against Mycobacterium abscessus isolate MC720 at day 14 preincubated with 0.1 ug/ml for 3 days by broth microdilution method; how it was run: as §1

Measured: MIC

CC[C@H]1OC(=O)[C@H](C)[C@@H](O[C@H]2C[C@@](C)(OC)[C@@H](O)[C@H](C)O2)[C@H](C)[C@@H](O[C@@H]2O[C@H](C)C[C@H](N(C)C)[C@H]2O)[C@](C)(OC)C[C@@H](C)C(=O)[C@H](C)[C@@H](O)[C@]1(C)O [CLARITHROMYCIN]
16 µg/mL: [5] | [7]
8 µg/mL: [10]
4 µg/mL: [24] | [25] | [26]
1 µg/mL: [8] | [9]
> 32 µg/mL: [1] | [2] | [11] | [12] | [27] | [29] | [30] | [31] | [32] | [35] | [36]
2 µg/mL: [3] | [4] | [6]
≤ 0.5 µg/mL: all other assays above
